The values below come from ChEMBL document CHEMBL1150274 (Bioorg Med Chem, 2008).

Experiment [1] addresses T1, Mu-type opioid receptor (Homo sapiens, UniProt P35372). Description: Displacement of [3H]DAMGO from human mu opioid receptor expressed in CHO cells. It counts as cell-based. (In general: In a radioligand displacement assay an active substance lowers the binding of a labelled ligand.)
The target in experiment [2] is Delta-type opioid receptor (Homo sapiens, UniProt P41143). As to the kind of experiment: Displacement of [3H]naltrindole from human delta opioid receptor expressed in CHO cells. Type of experiment: cell-based.
The target of experiment [3] is T2, Kappa-type opioid receptor (Homo sapiens, UniProt P41145). As to the kind of experiment: Displacement of [3H]U69,593 from human kappa opioid receptor expressed in CHO cells. It counts as cell-based.
Experiment [4] addresses T1, Mu-type opioid receptor. Description: Activity at human mu opioid receptor expressed in CHO cells assessed as stimulation of [35S]GTPgammaS binding relative to basal level. Type of experiment: functional, cell-based. A digest of the protocol:
(§1)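 Twelve compound concentrations were incubated with CHO membranes (κ 15 μg, μ 7.5 μg) and 0.080 nM [35S]GTPγS for 60 min at 30°C. Nonspecific binding was defined with 10 μM GTPγS. Samples were filtered and counted. Emax was taken with basal set at 0%, with EC50. Mean ± SEM, ≥3 experiments in triplicate.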

The target of experiment [5] is T1, Mu-type opioid receptor. Description: Antagonist activity at human mu opioid receptor expressed in CHO cells assessed as inhibition of DAMGO-stimulated [35S]GTPgammaS binding. Type of experiment: functional, cell-based.
Experiment [6] deals with T2, Kappa-type opioid receptor. As to the kind of experiment: Activity at human kappa opioid receptor expressed in CHO cells assessed as stimulation of [35S]GTPgammaS binding relative to basal level. It counts as functional, cell-based. A digest of the protocol: as §1
On the technique in general: Binding of GTPγS marks nucleotide exchange on a G protein.

Experiment [7] has as its target T2, Kappa-type opioid receptor. As to the kind of experiment: Antagonist activity at human kappa opioid receptor expressed in CHO cells assessed as inhibition of U50,488-stimulated [35S]GTPgammaS binding. It counts as functional, cell-based. The method in brief: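 κ-receptor CHO membranes were incubated with compound in the presence of 100 nM U50,488 in a [35S]GTPγS binding assay.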

In experiment [8] the target is T2, Kappa-type opioid receptor. Description: Activity at human kappa opioid receptor expressed in CHO cells assessed as stimulation of [35S]GTPgammaS binding. It counts as functional, cell-based. A digest of the protocol:
as §1

SMILES strings stand for the structures. The source made the active and inactive calls. No cut-off for these calls is given here.

T2 sequence (P41145 whole entry): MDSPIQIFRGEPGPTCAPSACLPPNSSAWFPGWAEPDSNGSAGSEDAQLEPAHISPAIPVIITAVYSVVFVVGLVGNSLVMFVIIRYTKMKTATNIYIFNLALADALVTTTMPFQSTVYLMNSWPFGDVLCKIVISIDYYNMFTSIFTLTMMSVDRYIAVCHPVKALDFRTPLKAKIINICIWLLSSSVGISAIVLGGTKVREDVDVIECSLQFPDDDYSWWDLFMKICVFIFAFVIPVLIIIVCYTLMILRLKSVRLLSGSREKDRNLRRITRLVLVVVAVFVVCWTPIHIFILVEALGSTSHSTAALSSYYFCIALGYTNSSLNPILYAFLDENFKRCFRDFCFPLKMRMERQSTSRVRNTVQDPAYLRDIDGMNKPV
Delta-type opioid receptor, sequence (P41143 whole entry): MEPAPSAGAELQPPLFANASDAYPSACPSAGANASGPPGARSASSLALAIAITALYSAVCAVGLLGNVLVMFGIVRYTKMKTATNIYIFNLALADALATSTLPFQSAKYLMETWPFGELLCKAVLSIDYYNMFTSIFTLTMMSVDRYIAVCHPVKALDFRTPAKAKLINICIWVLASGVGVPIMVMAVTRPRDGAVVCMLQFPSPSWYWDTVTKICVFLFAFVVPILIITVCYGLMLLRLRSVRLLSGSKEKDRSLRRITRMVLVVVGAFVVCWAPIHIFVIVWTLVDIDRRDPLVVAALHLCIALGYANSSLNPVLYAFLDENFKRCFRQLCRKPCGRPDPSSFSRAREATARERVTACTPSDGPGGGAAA
T1 sequence (P35372 whole entry): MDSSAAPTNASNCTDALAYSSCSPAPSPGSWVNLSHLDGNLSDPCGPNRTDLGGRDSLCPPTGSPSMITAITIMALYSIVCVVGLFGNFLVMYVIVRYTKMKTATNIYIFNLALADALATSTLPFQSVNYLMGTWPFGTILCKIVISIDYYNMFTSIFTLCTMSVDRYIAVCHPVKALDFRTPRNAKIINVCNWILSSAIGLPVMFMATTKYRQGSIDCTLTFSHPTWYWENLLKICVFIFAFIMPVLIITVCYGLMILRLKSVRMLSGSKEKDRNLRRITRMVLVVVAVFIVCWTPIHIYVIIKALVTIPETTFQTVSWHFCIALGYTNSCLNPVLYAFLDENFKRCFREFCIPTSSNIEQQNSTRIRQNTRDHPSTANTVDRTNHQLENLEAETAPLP

A word on the Ki: it is the equilibrium dissociation constant of an inhibitor or competing ligand from its target. Low readings indicate higher affinity, high ones lower affinity. As to `C[C@H]1C2Cc3cc4ncnc(NCCc5ccc(-c6ccccc6)cc5)c4cc3[C@@]1(C)CCN2CC1CC1` (mixture of isomers), the Ki on Mu-type opioid receptor [1] amounted to 28 nM; in experiment [2], 410 nM; in experiment [3], 140 nM.

For the compound `C[C@H]1C2Cc3cc4ncnc(NCc5ccccc5)c4cc3[C@@]1(C)CCN2CC1CC1` (mixture of isomers), the Ki was determined as 88 nM at Mu-type opioid receptor [1], 1000 nM in experiment [2] and 48 nM in experiment [3].

Consider `C[C@H]1C2Cc3ccc4c(NCCc5ccc(-c6ccccc6)cc5)ncnc4c3[C@@]1(C)CCN2CC1CC1` (mixture of isomers), for which the values for the Ki (on Mu-type opioid receptor [1]; in experiment [2]; in experiment [3]) were 6.9 nM, 52 nM and 8.6 nM, respectively.

The Emax is the size of the effect at its maximum, as opposed to the concentration needed. Broadly, the IC50 is the concentration needed to halve the response being measured. Turning to `C[C@H]1C2Cc3ccc4c(N)ncnc4c3[C@@]1(C)CCN2CC1CC1` (mixture of isomers), the Ki on Mu-type opioid receptor [1] turned out to be 0.55 nM; in experiment [2], 120 nM; in experiment [3], 1 nM. The Emax worked out at 0.64% at Mu-type opioid receptor [4] and 6.3% in experiment [6]. For the same compound, the figures for the IC50 (on Mu-type opioid receptor [5]; in experiment [7]) were 28 nM and 1300 nM, respectively. Further, the Imax was 88% on Mu-type opioid receptor [5] and 75% in experiment [7].

As a reminder, the EC50 is the concentration at which the effect is half-maximal. Turning to `C[C@H]1C2Cc3cc4cc[nH]c(=O)c4cc3[C@@]1(C)CCN2CC1CC1` (mixture of isomers), the values for the Ki (at Mu-type opioid receptor [1]; in experiment [2]; in experiment [3]) were 5.5 nM, 74 nM and 0.74 nM, respectively. In addition, the Emax at Mu-type opioid receptor [4] came out at 27%; in experiment [6], 91%. Besides, the IC50 at Mu-type opioid receptor [5] is 850 nM. On Mu-type opioid receptor [5], the Imax worked out at 69%. For the same compound, the EC50 in experiment [8] stood at 60 nM. Further, in experiment [7], the result was inactive.

With `C[C@H]1C2Cc3cc([N+](=O)[O-])c(O)cc3[C@@]1(C)CCN2CC1CC1` (mixture of isomers), the Ki on Mu-type opioid receptor [1] is 3800 nM; in experiment [2] it was above 10000 nM; in experiment [3], 580 nM.

For `C[C@H]1C2Cc3ccc(C(N)=O)c([N+](=O)[O-])c3[C@@]1(C)CCN2CC1CC1` (mixture of isomers), the Ki was 20 nM at Mu-type opioid receptor [1], 220 nM in experiment [2] and 34 nM in experiment [3].

As for `C[C@H]1C2Cc3cc([N+](=O)[O-])c(C(N)=O)cc3[C@@]1(C)CCN2CC1CC1` (mixture of isomers), the figures for the Ki (at Mu-type opioid receptor [1]; in experiment [2]; in experiment [3]) were 630 nM, 730 nM and 110 nM, respectively.

`C[C@H]1C2Cc3cc4ncnc(N)c4cc3[C@@]1(C)CCN2CC1CC1` (mixture of isomers): the Ki on Mu-type opioid receptor [1] is 890 nM; in experiment [2], above 10000 nM; in experiment [3], 560 nM.

`C[C@H]1C2Cc3ccc(O)c([N+](=O)[O-])c3[C@@]1(C)CCN2CC1CC1` (mixture of isomers): the Ki on Mu-type opioid receptor [1] is 32 nM; in experiment [2] it was 1900 nM; in experiment [3], 3.2 nM.

In the case of `C[C@H]1C2Cc3ccc4c(NCc5ccccc5)ncnc4c3[C@@]1(C)CCN2CC1CC1` (mixture of isomers), the Ki at Mu-type opioid receptor [1] stood at 44 nM; in experiment [2] it was 1500 nM; in experiment [3], 240 nM.

For `C[C@H]1C2Cc3ccc(C(N)=O)c(N)c3[C@@]1(C)CCN2CC1CC1` (mixture of isomers), the Ki at Mu-type opioid receptor [1] amounted to 0.55 nM; in experiment [2] it was 35 nM; in experiment [3], 0.7 nM. Further, the Emax at Mu-type opioid receptor [4] is 4.6%; in experiment [6], 38%. Besides, on Mu-type opioid receptor [5], the IC50 worked out at 31 nM. Also, on Mu-type opioid receptor [5], the Imax was 93%. For the same compound, the EC50 in experiment [8] came to 15 nM. For the same compound, in experiment [7], the result was inactive.
